According to ChEMBL document CHEMBL1139875, “Discovery of 4-aminobutyric acid derivatives possessing anticonvulsant and antinociceptive activities: a hybrid pharmacophore approach” (2007):
Active and inactive are the calls of the source. The calls are words filed in the database; no cut-off is given here.

What was measured:
Mus musculus [1] = assay: Anticonvulsant activity in Swiss Albino mouse at 300 mg/kg, ip after 0.5 hr by MES test; type: functional, organism-based; parameters: dose 300 mg/kg
Outline: (§1)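 Mice (Swiss, 20-25 g) given i.p. doses of 30, 100 and 300 mg/kg under ADD program protocols, three per group, examined at 0.5 and 4 h in MES, scPTZ, scSTY or scPIC seizure tests. Value is the minimum dose protecting half or more of the mice.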

Mus musculus [2] = assay: Anticonvulsant activity in Swiss Albino mouse at 300 mg/kg, ip after 4 hrs by MES test; type: functional, organism-based; parameters: dose 300 mg/kg; outline: as §1
Mus musculus [3] = assay: Anticonvulsant activity in Swiss Albino mouse at 300 mg/kg, ip after 0.5 hr by scPTZ test; type: functional, organism-based; parameters: dose 300 mg/kg; outline: as §1
Mus musculus [4] = assay: Anticonvulsant activity in Swiss Albino mouse at 300 mg/kg, ip after 0.5 hr by scSTY test; type: functional, organism-based; parameters: dose 300 mg/kg; outline: as §1
Mus musculus [5] = assay: Anticonvulsant activity in Swiss Albino mouse at 300 mg/kg, ip after 4 hrs by scSTY test; type: functional, organism-based; parameters: dose 300 mg/kg; outline: as §1
Mus musculus [6] = assay: Anticonvulsant activity in Swiss Albino mouse at 300 mg/kg, ip after 0.5 hr by scPIC test; type: functional, organism-based; parameters: dose 300 mg/kg; outline: as §1
Mus musculus [7] = assay: Anticonvulsant activity in Swiss Albino mouse at 300 mg/kg, ip after 4 hrs by scPIC test; type: functional, organism-based; parameters: dose 300 mg/kg; outline: as §1
Mus musculus [8] = assay: Neurotoxicity in Swiss Albino mouse at 300 mg/kg, ip after 0.5 hr by rotarod test; type: functional, organism-based; parameters: dose 300 mg/kg
Outline: (§2)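 Swiss mice (20-25 g) are trained on an accelerating rotorod (10 rpm, 3.2 cm rod), then injected i.p. at 30, 100 or 300 mg/kg, with three per group. Neurotoxicity means failure to keep equilibrium for at least 1 min in each of three trials, checked at 0.5 and 4 h. The value reported is the minimum dose affecting half or more of the mice.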

Mus musculus [9] = assay: Neurotoxicity in Swiss Albino mouse at 300 mg/kg, ip after 4 hrs by rotarod test; type: functional, organism-based; parameters: dose 300 mg/kg; outline: as §2
Mus musculus [10] = assay: Analgesic activity in Swiss Albino mouse assessed as number of acetic acid-induced writhing per 30 min after 100 mg/kg, ip; type: functional; settings: route intraperitoneal
Outline: (§3)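 Mice in groups of six dosed i.p. at 100 mg/kg, controls receiving 30% v/v PEG 400 in water. Writhing induced by i.p. 0.1 mL of 3% v/v acetic acid 1 h after drug. Writhes (abdominal stretch with at least one hind limb extended) counted over 30 min; % inhibition calculated. Mean ± SEM, Student's t test.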

Mus musculus [11] = assay: Analgesic activity in Swiss Albino mouse assessed as inhibition of acetic acid-induced writhing responses at 100 mg/kg, ip; type: functional; settings: route intraperitoneal; outline: as §3
Rattus norvegicus [12] = assay: Anti-dynamic allodynia effect in Sprague-Dawley rat SNL model assessed as latency to paw withdrawal 100 mg/kg, ip after 0.5 hr; type: functional; settings: route intraperitoneal
Outline: (§4)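 Left L5 spinal nerve ligation rats, tested preoperatively and 9 days postoperatively, then given 100 mg/kg i.p. (vehicle 30% v/v PEG 400 in water). After 10 min acclimatization, plantar surface of affected paw stroked mildly with a cotton-bud; paw lift response recorded. n = 4; retested 0.5-2.5 h post-dose.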

Rattus norvegicus [13] = assay: Anti-dynamic allodynia effect in Sprague-Dawley rat SNL model assessed as latency to paw withdrawal 100 mg/kg, ip after 1 hr; type: functional; settings: route intraperitoneal; outline: as §4
Rattus norvegicus [14] = assay: Anti-dynamic allodynia effect in Sprague-Dawley rat SNL model assessed as latency to paw withdrawal 100 mg/kg, ip after 1.5 hrs; type: functional; settings: route intraperitoneal; outline: as §4
Rattus norvegicus [15] = assay: Anti-dynamic allodynia effect in Sprague-Dawley rat SNL model assessed as latency to paw withdrawal 100 mg/kg, ip after 2 hrs; type: functional; settings: route intraperitoneal; outline: as §4
Rattus norvegicus [16] = assay: Anti-dynamic allodynia effect in Sprague-Dawley rat SNL model assessed as latency to paw withdrawal 100 mg/kg, ip after 2.5 hrs; type: functional; settings: route intraperitoneal; outline: as §4
Rattus norvegicus [17] = assay: Anti-cold allodynia effect in Sprague-Dawley rat SNL model assessed as duration of paw withdrawal 100 mg/kg, ip after 0.5 hr; type: functional; settings: route intraperitoneal
Outline: (§5)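 Left L5 spinal nerve ligation under pentobarbital (65 mg/kg i.p.). Allodynic rats dosed i.p. 100 mg/kg, vehicle 30% v/v PEG 400 in water. Acetone (100-200 µL) misted onto midplantar affected paw after 10 min acclimatization; paw withdrawal duration, mean of three samples at least 3 min apart; n = 4 rats.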

Rattus norvegicus [18] = assay: Anti-cold allodynia effect in Sprague-Dawley rat SNL model assessed as duration of paw withdrawal 100 mg/kg, ip after 1 hrs; type: functional; settings: route intraperitoneal; outline: as §5
Rattus norvegicus [19] = assay: Anti-cold allodynia effect in Sprague-Dawley rat SNL model assessed as duration of paw withdrawal 100 mg/kg, ip after 1.5 hrs; type: functional; settings: route intraperitoneal; outline: as §5
Rattus norvegicus [20] = assay: Anti-cold allodynia effect in Sprague-Dawley rat SNL model assessed as duration of paw withdrawal 100 mg/kg, ip after 2 hrs; type: functional; settings: route intraperitoneal; outline: as §5
Rattus norvegicus [21] = assay: Anti-cold allodynia effect in Sprague-Dawley rat SNL model assessed as duration of paw withdrawal 100 mg/kg, ip after 2.5 hrs; type: functional; settings: route intraperitoneal; outline: as §5
Rattus norvegicus [22] = assay: Antihyperalgesic effects in Sprague-Dawley rat CCI model assessed as duration of paw withdrawal at 100 mg/kg, ip after 0.5 hr; type: functional; settings: route intraperitoneal
Rattus norvegicus [23] = assay: Antihyperalgesic effects in Sprague-Dawley rat CCI model assessed as duration of paw withdrawal at 100 mg/kg, ip after 1 hr; type: functional; settings: route intraperitoneal
Rattus norvegicus [24] = assay: Antihyperalgesic effects in Sprague-Dawley rat CCI model assessed as duration of paw withdrawal at 100 mg/kg, ip after 1.5 hrs; type: functional; settings: route intraperitoneal
Rattus norvegicus [25] = assay: Antihyperalgesic effects in Sprague-Dawley rat CCI model assessed as duration of paw withdrawal at 100 mg/kg, ip after 2 hrs; type: functional; settings: route intraperitoneal
Rattus norvegicus [26] = assay: Antihyperalgesic effects in Sprague-Dawley rat CCI model assessed as duration of paw withdrawal at 100 mg/kg, ip after 2.5 hrs; type: functional; settings: route intraperitoneal
Rattus norvegicus [27] = assay: Effect on spontaneous pain in Sprague-Dawley rat SNL model assessed as duration of paw withdrawal at 100 mg/kg, ip after 0.5 hr; type: functional; settings: route intraperitoneal
Outline: (§6)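 Rats underwent left L5 spinal nerve ligation (Kim and Chung) under i.p. pentobarbital (65 mg/kg). Spontaneous pain is recorded for 5 min after 10 min acclimatization, as cumulative duration the ipsilateral paw is lifted, excluding locomotor lifts. Dosing is 100 mg/kg i.p. in 30% v/v PEG 400/water, with testing at 0.5–2.5 h. Four rats, mean ± SEM versus predrug, one-way ANOVA with Bonferroni.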

Rattus norvegicus [28] = assay: Effect on spontaneous pain in Sprague-Dawley rat SNL model assessed as duration of paw withdrawal at 100 mg/kg, ip after 1 hr; type: functional; settings: route intraperitoneal; outline: as §6
Rattus norvegicus [29] = assay: Effect on spontaneous pain in Sprague-Dawley rat SNL model assessed as duration of paw withdrawal at 100 mg/kg, ip after 1.5 hrs; type: functional; settings: route intraperitoneal; outline: as §6
Rattus norvegicus [30] = assay: Effect on spontaneous pain in Sprague-Dawley rat SNL model assessed as duration of paw withdrawal at 100 mg/kg, ip after 2 hrs; type: functional; settings: route intraperitoneal; outline: as §6
Rattus norvegicus [31] = assay: Effect on spontaneous pain in Sprague-Dawley rat SNL model assessed as duration of paw withdrawal at 100 mg/kg, ip after 2.5 hrs; type: functional; settings: route intraperitoneal; outline: as §6
Rattus norvegicus [32] = organism: Rattus norvegicus; assay: Anti-dynamic allodynic effect in Sprague-Dawley rat CCI model assessed as latency to paw withdrawal after 0.5 hr; type: functional
Outline: (§7)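 Rats with sciatic nerve chronic constriction injury (pentobarbital 65 mg/kg i.p. anaesthesia), baseline and day 9 testing, then drug per randomization table. After 10 min acclimatization, affected plantar surface stroked mildly with a cotton-bud; paw lift recorded. n = 4; retested 0.5-2.5 h post-dose.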

Rattus norvegicus [33] = organism: Rattus norvegicus; assay: Anti-dynamic allodynic effect in Sprague-Dawley rat CCI model assessed as latency to paw withdrawal after 1 hr; type: functional; outline: as §7
Rattus norvegicus [34] = organism: Rattus norvegicus; assay: Anti-dynamic allodynic effect in Sprague-Dawley rat CCI model assessed as latency to paw withdrawal after 1.5 hr; type: functional; outline: as §7
Rattus norvegicus [35] = organism: Rattus norvegicus; assay: Anti-dynamic allodynic effect in Sprague-Dawley rat CCI model assessed as latency to paw withdrawal after 2 hr; type: functional; outline: as §7
Rattus norvegicus [36] = organism: Rattus norvegicus; assay: Anti-dynamic allodynic effect in Sprague-Dawley rat CCI model assessed as latency to paw withdrawal after 2.5 hr; type: functional; outline: as §7

## O=C(O)CCCNC(=O)N/N=C(\c1ccccc1)c1ccc(Br)cc1
Mus musculus [1]
  Activity: Active
Mus musculus [2]
  Activity: inactive
Mus musculus [3]
  Activity: inactive
Mus musculus [4]
  Activity: Active
Mus musculus [5]
  Activity: Active
Mus musculus [6]
  Activity: inactive
Mus musculus [7]
  Activity: inactive
Mus musculus [8]
  Activity: inactive
Mus musculus [9]
  Activity: inactive
Mus musculus [10]
  Activity: 21
Mus musculus [11]
  inhibition in vivo at 100 mg/kg: 89%
Rattus norvegicus [12]
  Activity: 9.8 s
Rattus norvegicus [13]
  Activity: 10.6 s
Rattus norvegicus [14]
  Activity: 10.8 s
Rattus norvegicus [15]
  Activity: 10.3 s
Rattus norvegicus [16]
  Activity: 10.23 s
Rattus norvegicus [17]
  Activity: 19.1 s
Rattus norvegicus [18]
  Activity: 23.8 s
Rattus norvegicus [19]
  Activity: 11.8 s
Rattus norvegicus [20]
  Activity: 10.8 s
Rattus norvegicus [21]
  Activity: 10.2 s
Rattus norvegicus [22]
  Activity: 20.5 s
Rattus norvegicus [23]
  Activity: 8.5 s
Rattus norvegicus [24]
  Activity: 5.1 s
Rattus norvegicus [25]
  Activity: 7.3 s
Rattus norvegicus [26]
  Activity: 5.6 s
Rattus norvegicus [27]
  Activity: 25.1 s
Rattus norvegicus [28]
  Activity: 28.5 s
Rattus norvegicus [29]
  Activity: 23.1 s
Rattus norvegicus [30]
  Activity: 10.1 s
Rattus norvegicus [31]
  Activity: 8.7 s
Rattus norvegicus [32]
  Activity: 11.4 s
Rattus norvegicus [33]
  Activity: 10.3 s
Rattus norvegicus [34]
  Activity: 10.6 s
Rattus norvegicus [35]
  Activity: 10.9 s
Rattus norvegicus [36]
  Activity: 11.3 s
